Activity calls are given as the source filed them. The rule behind the calls is not given here.
Columns and labels:
[1] = system: 3T3-L1; experiment: Antiobesity activity in mouse 3T3L1 cells assessed as increase in glycerol release up to 100 uM after 24 hrs relative to control; type: functional, cell-based
Procedure, shortened: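 Mouse 3T3-L1 preadipocytes were differentiated from day 0 (one day post-confluence) in 10% FBS/DMEM with 0.5 mM IBMX, 0.25 μM DEX and 5 μg/mL insulin, then switched to insulin medium, then plain medium; used on day 8. Samples were dissolved in DMSO and diluted into phenol-red-free DMEM, applied for 24 h. Medium glycerol was measured with free glycerol reagent (37 °C, 5 min, A540) relative to control; 1 μM isoproterenol positive control; mean ± SEM, n=6, Dunnett's test.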

[2] = system: 3T3-L1; experiment: Antiobesity activity in mouse 3T3L1 cells assessed as reduction in accumulation of lipid droplets up to 100 uM administered on day 4 post differentiation induction measured on day 9 by Oil Red O staining-based microscopic analysis relative to control; type: functional, cell-based
[3] = system: 3T3-L1; experiment: Antiobesity activity in mouse 3T3L1 cells assessed as increase in glycerol release after 24 hrs; type: functional, cell-based; details: for EC50: 3T3-L1, 24 h
Procedure, shortened: (§1)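 3T3-L1 preadipocytes were differentiated with IBMX (0.5 mM), DEX (0.25 μM) and insulin (5 μg/mL) from day 0, then insulin alone, then plain 10% FBS/DMEM. On day 8 they were exposed to sample (DMSO stock diluted in phenol-red-free DMEM) for 24 h. Medium was mixed with free glycerol reagent (37 °C, 5 min) and read at A540, relative to control. Mean ± SEM, n=6.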

[4] = system: 3T3-L1; experiment: Antiobesity activity in mouse 3T3L1 cells assessed as reduction in accumulation of lipid droplets administered on day 4 post differentiation induction measured on day 9 by Oil Red O staining-based microscopic analysis; type: functional, cell-based
[5] = system: 3T3-L1; experiment: Cytotoxicity against mouse 3T3L1 cells assessed as reduction in cell viability up to 100 uM after 6 to 48 hrs by CCK-8 assay; type: cell-based
[6] = system: Mus musculus; experiment: Activation of PKA in mouse 3T3-L1 cells assessed as lipolytic activity by measuring increase in glycerol release at 25 uM administered 1 hr after PKA inhibitor addition measured after 24 hrs in presence of 20 uM PKA inhibitor H-89; type: cell-based
Procedure, shortened: (§2)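 Day-8 differentiated 3T3-L1 adipocytes were preincubated with the specified inhibitor for 1 h, then incubated with sample plus inhibitor for 24 h in phenol-red-free DMEM. Released glycerol in the medium was quantified with free glycerol reagent (37 °C, 5 min, A540) and expressed relative to control.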

[7] = system: Mus musculus; experiment: Activation of ERK in mouse 3T3-L1 cells assessed as lipolytic activity by measuring increase in glycerol release at 25 uM administered 1 hr after ERK inhibitor addition measured after 24 hrs in presence of 20 uM ERK inhibitor PD 98059; type: cell-based; procedure, shortened: as §2
[8] = target: Beta-3 adrenergic receptor (Mus musculus) (UniProt P25962); experiment: Activation of beta3 adrenergic receptor in mouse 3T3-L1 cells assessed as lipolytic activity by measuring increase in glycerol release at 25 uM administered 1 hr after beta3 adrenergic receptor inhibitor addition measured after 24 hrs in presence of 20 uM […] inhibitor propranolol; type: cell-based; procedure, shortened: as §2
Chain of Beta-3 adrenergic receptor (Mus musculus) (P25962 whole entry): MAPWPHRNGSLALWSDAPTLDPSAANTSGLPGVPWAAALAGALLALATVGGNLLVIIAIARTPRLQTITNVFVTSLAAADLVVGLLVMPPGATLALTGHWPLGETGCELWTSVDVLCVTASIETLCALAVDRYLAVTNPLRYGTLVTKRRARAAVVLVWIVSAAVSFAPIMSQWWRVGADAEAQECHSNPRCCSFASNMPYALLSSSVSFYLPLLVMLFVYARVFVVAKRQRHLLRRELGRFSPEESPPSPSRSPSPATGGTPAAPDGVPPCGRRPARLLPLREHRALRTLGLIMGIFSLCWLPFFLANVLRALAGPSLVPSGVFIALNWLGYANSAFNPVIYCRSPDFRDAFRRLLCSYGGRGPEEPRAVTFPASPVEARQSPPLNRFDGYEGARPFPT

[9] = organism: Mus musculus; experiment: Induction of PKA phosphorylation in mouse 3T3-L1 cells at 12.5 uM in presence of 20 uM H-89 by immunoblotting; type: cell-based
[10] = system: 3T3-L1; experiment: Antiobesity activity in mouse 3T3L1 cells assessed as glycerol release at 1 uM after 24 hrs relative to control; type: functional; procedure, shortened: as §1

Compound: CC1=CC(=O)[C@@H](O)[C@]2(C)C3[C@]4(O)OC[C@@]35[C@@H](C[C@@H]12)OC(=O)[C@H](O)[C@@]5(O)[C@@](O)(CO)[C@H]4O (some centres undefined)
- Activity [1]: inactive
- Activity [2]: inactive

Compound: C=C1[C@@H](O)[C@@]2(O)OC[C@]34C2[C@@]2(C)[C@H](O)C(=O)C=C(C)[C@@H]2C[C@H]3OC(=O)[C@H](O)[C@@]14O (some centres undefined)
- Activity [3]: Dose-dependent effect
- EC50 [3]: 14.6 µM
- Activity [4]: Dose-dependent effect
- Activity [5]: Non-Toxic
- Activity [6]: Active
- Activity [7]: inactive
- Activity [8]: inactive
- Activity [9]: Active

Compound: CC1=CC(=O)[C@@H](O)[C@]2(C)C3[C@]4(O)OC[C@@]35[C@@H](C[C@@H]12)OC(=O)[C@H](O)[C@@]5(O)[C@@]1(CO1)[C@H]4O (some centres undefined)
- Activity [3]: Dose-dependent effect
- EC50 [3]: 8.6 µM
- Activity [4]: Dose-dependent effect
- Activity [5]: Non-Toxic
- Activity [6]: Active
- Activity [7]: inactive
- Activity [8]: inactive
- Activity [9]: Active

Compound: CC(C)NCC(O)c1ccc(O)c(O)c1 (centres undefined) [ISOPROTERENOL]
- Activity [10]: 322%
